This excerpt belongs to a sample that is enriched for hits.
T cruzi repl – T. cruzi replication inhibition | actives 1.4% (n = 300,000) | inhibition, % (test concentration not listed) | T. cruzi beta-gal in NIH3T3, luminescence, 90 h | AID 1885;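 active means mean inhibition across valid replicates above about 55%, limit read from the data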;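 further: signal also drops with host cell toxicity which is not excluded here; 0% = plate median of DMSO wells and 100% = zero luminescence signal; higher percent means less beta-gal luminescence so fewer parasites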
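compound dosing = single 50 nL compound addition per well in DMSO | material = NIH/3T3 host cells with β-galactosidase reporter T. cruzi | input = 5,000 host fibroblasts per well | timing = ≥90 h infection period, 3 h prior cell attachment | read-out basis = percent inhibition of parasite-derived β-gal signal | detection = GalScreen β-gal luminescence, detergent lysis, 60 min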
Lipid droplet – hepatic lipid droplet formation modulation | actives 0.4% (n = 240,000) | AML12 mouse hepatocytes, oleate lipid droplets, BODIPY imaging | inhibition, % at 6.5 µM;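 active means lipid droplet intensity inhibited by at least 50%, with more than 500 cells counted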
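Assay system: AML12 mouse liver cells | Compound: 6.5 µM single-point dosing | Schedule: Overnight exposure | Technique: Fluorescence imaging, 20x objective, two fields per well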
MPTP inh – inhibitors of mitochondrial permeability transition pore. actives 1.4% (n = 360,000). inhibition, % at 10 µM. isolated mouse mitochondria, Ca2+ swelling absorbance, 30 min;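 active means inhibition of 50% or more, scaled per plate between neutral and stimulator controls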;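 further: 0% = DMSO wells given calcium and 100% = 1 mM EGTA wells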
Redox H2O2 prof – compounds producing H2O2 with reducing agent – biochemical, NIH compound library profiling, artefact control for MLSCN library redox annotation, primary screen. DTT-dependent redox cycling H2O2, phenol red/HRP absorbance; 100% = 100 µM peroxide control, 0% = buffer. activation, % at 10 µM. actives 0.03% (n = 200,000);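 active means activation of at least 50% relative to the plate's high and low controls in the primary single-dose screen; inactive means activation below 50%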;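 further: compound incubated with DTT at 0.8 mM final as the reducing agent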
Lmaj promast – inhibitors of Leishmania major promastigote growth; Leishmania major promastigotes, resazurin fluorescence viability; inhibition, % at 10 µM; actives 9% (n = 200,000); AID 1063; in the data active means inhibition above about 50%;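 further: promastigotes grown with compound for 44 hours at 28 °C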
* = called active by the depositor; . = not tested or not shown.

SMILES	T cruzi repl	Lipid droplet	MPTP inh	Redox H2O2 prof	Lmaj promast
N#CCCN(Cc1ccccc1)C(=O)c1nccnc1C(=O)O	-16	4	0	.	.
CNS(=O)(=O)c1cc(NC(=O)c2cnc(SC)n2-c2ccccc2)ccc1C	1	-46	0	.	.
COCCNC(=O)C(c1cccs1)N(C(=O)Cn1nnc2ccccc21)c1ccccc1 (stereo unspecified)	-1	-3	3	3	-3
CC(C)=C(NC(=O)c1ccccc1Br)C(=O)NCCc1nc2ccccc2[nH]1	-11	5	0	.	.
Cc1nnc(SCc2nc3sc4c(c3c(=O)[nH]2)CCCC4)[nH]c1=O	-5	-7	1	0	-4
Cc1[nH]c2ccccc2c1CN1CCN(c2ccccn2)CC1	78*	-55	0	.	.
COc1ccc(CCNCc2ccc(OCC(=O)N3CCCCC3)c(OC)c2)cc1OC	57*	-32	0	2	-5
CC(Sc1nc(-c2ccccc2)cc(C(F)(F)F)n1)C(=O)Nc1sc2c(c1C#N)CCC2 (stereo unspecified)	56*	.	1	-1	10
Cc1ccc(C(=O)NC(=S)Nc2ccc(CN3CCCCC3)cc2)c(C)c1	60*	8	0	0	73*
Cc1ccc(NC(=O)C2CCN(S(=O)(=O)c3ccc(F)cc3)CC2)cc1	10	0	5	0	99*
O=C(/C=C/c1ccc([N+](=O)[O-])s1)N1CCCCC1	0	5	-2	-1	98*
CCn1c(SCC(=O)Nc2ccccc2N2CCOCC2)nnc1-c1ccccc1	7	2	-1	0	2
C/C(=N\Nc1ccccn1)c1ccc2c(c1)OCO2	11	1	0	0	24
CC(C)COC(=O)N1CCCCC1c1cc(C(=O)NCc2cccnc2)no1 (stereo unspecified)	.	.	-2	.	.
O=C(OCn1ncc(Cl)c(Cl)c1=O)c1ccc(C(F)(F)F)cc1	64*	.	-1	1	7
CCOc1ccc2oc(C(=O)OCC(=O)NC3CC3)c(C)c2c1	-14	1	0	-1	0
O=C(NNC(=O)c1ccccc1OCc1ccccc1Cl)c1csc(N2CCOCC2)n1	38	0	0	.	.
Cc1ccc(C)c(Oc2ccc(S(=O)(=O)N3CCN(C)CC3)cn2)c1	55*	.	-1	.	.
CC(=O)c1ccc(NC(=O)C(C)N2CCN(C/C=C/c3ccccc3)CC2)cc1 (stereo unspecified)	39	-8	-1	-1	86*
Oc1ccc(Br)cc1/C=N/N1CCN(Cc2ccccc2)CC1	.	.	1	0	4
CC(C)c1cc(NCC2CCCO2)n2c(nc3ccccc32)c1C#N (stereo unspecified)	37	-4	0	0	57*
CCN1CCN(CCNC(=O)CSCc2nc(-c3ccc(OC)c(OC)c3)oc2C)CC1	1	9	0	0	88*
Oc1ccccc1-c1cc(-c2ccco2)[nH]n1	-4	-6	10	0	1
CCOC(=O)C1=CN(Cc2ccco2)S(=O)(=O)NC1c1cccc(OC)c1 (stereo unspecified)	.	.	-2	.	.
Cc1ccc(SCC(=O)O/N=C(\N)c2ccc([N+](=O)[O-])cc2)cc1	9	.	-1	1	-3
SMILES	T cruzi repl	Lipid droplet	MPTP inh	Redox H2O2 prof	Lmaj promast
O=C(NCCN1CCOCC1)c1ccc(/C=C2\Sc3ccccc3N(Cc3ccccc3F)C2=O)cc1	-2	-2	0	.	.
Cc1ccnc2nc(C(=O)OC(C)C(=O)NCc3ccccc3)nn12 (stereo unspecified)	.	.	8	.	.
O=C(COc1ccccc1)NCc1ccco1	.	.	0	.	.
CC(C)(C)OC(=O)C[C@H]1C/C=C\C[C@@H](CC(=O)N(CCO)Cc2ccccc2)C(=O)N[C@H](Cc2c[nH]c3ccccc23)COC1=O	.	.	-3	.	.
Cc1ccccc1OCCNc1cc(N2CC(C)NC(C)C2)ccc1[N+](=O)[O-] (stereo unspecified)	44	14	9	-2	100*
CCCNC(=S)NCc1ccc(Cl)cc1	-3	-24	1	0	-7
Cc1ccc2nc(-c3ccccc3)c(CN3CCSCC3)n2c1	29	-7	0	-1	63*
C=CCNC(=O)C1CCC(CNc2nc(=S)[nH]c3ccccc23)CC1 (stereo unspecified)	-5	3	0	.	.
CCn1c(SCC(=O)Nc2ccc(N3CCOCC3)c(Cl)c2)nnc1-c1ccc(N)cc1	3	-1	3	0	73*
Cc1ccc(NC(=S)N2CCn3cccc3C2c2cccnc2)cc1 (stereo unspecified)	-5	7	1	0	81*
O=C(Nc1ccc(NC(=S)NC(=O)C(c2ccccc2)c2ccccc2)cc1)c1ccccc1	28	.	3	-3	98*
COC(=O)c1ccncc1C(=O)Nc1ccc(F)cc1	-5	5	0	0	-4
Cc1ccc(NS(=O)(=O)c2cc(NC(=O)c3ccc4c(c3)NC(=O)CS4)ccc2C)c(C)c1	16	-3	25	0	64*
Cc1ccc(C(C#N)c2ccc(C(=O)c3ccc(F)cc3)cc2)cc1 (stereo unspecified)	-11	10	10	1	54*
CN1CCN(C(=O)c2cc(-c3ccccc3)on2)CC1	1	5	-2	2	70*
CC1CCN(C(=O)C2CCN(C(=O)c3cc4sccc4n3Cc3ccc(F)cc3)CC2)CC1	24	.	4	0	67*
Cc1cc(C(=O)CN2C(=O)C(=O)N(Cc3ccccc3)C2=O)c(C)n1-c1ccccc1F	-20	1	0	0	-7
COc1cc(Cl)c(C)cc1NC(=O)CSC1=NCCS1	.	.	0	.	.
CC(=O)Nc1ccc(OCC(O)CN2CCN(Cc3ccccc3)CC2)cc1 (stereo unspecified)	28	-25	2	0	-8
CCOc1ccc(N(C(=O)/C=C/C(=O)Nc2cc(C)on2)C(C(=O)NC2CCCC2)c2ccccc2C)cc1 (stereo unspecified)	1	.	-2	2	87*
O=C(/C=C/c1ccccc1)N1CCN(CC(O)COc2ccccc2)CC1 (stereo unspecified)	-10	1	-3	-8	78*
COc1ccc(C(=O)N2CCC(C(=O)Nc3ccc4c(c3)OCO4)CC2)cc1	6	-18	1	0	52*
O=C(CCCOc1ccccc1)Nc1ccc(Cl)cn1	-16	0	1	-2	-4

Screening results: PubChem, several laboratories
